Where a SMILES comes first, the peptide text is derived from it. Bridges are numbered along the chain shown (N, C = ends). [ ]: non-standard residue; d: D form. 2Nal = N[C@@H](Cc1ccc2ccccc2c1)C(=O)O; Cit = NC(=O)NCCC[C@H](N)C(=O)O

T1 sequence (P61073 whole entry): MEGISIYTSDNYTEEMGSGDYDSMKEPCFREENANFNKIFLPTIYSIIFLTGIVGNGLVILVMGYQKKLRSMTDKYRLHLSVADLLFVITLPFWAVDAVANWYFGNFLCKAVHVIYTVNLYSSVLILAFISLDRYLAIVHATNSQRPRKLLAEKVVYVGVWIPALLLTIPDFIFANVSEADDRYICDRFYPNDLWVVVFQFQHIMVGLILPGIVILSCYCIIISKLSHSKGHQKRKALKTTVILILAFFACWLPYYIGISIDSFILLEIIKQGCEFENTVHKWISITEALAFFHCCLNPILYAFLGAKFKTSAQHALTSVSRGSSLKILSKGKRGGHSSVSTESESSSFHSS

The target in one experiment is T1, C-X-C chemokine receptor type 4 (Homo sapiens, UniProt P61073). The experiment can be described thus: Antagonist activity at CXCR4 in human U87 cells assessed as inhibition of SDF1-induced modulation of cAMP production by TR-FRET assay. The class given is functional, cell-based. To be noted: U-87MG ATCC. The gist of the method:
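U87 glioma cells overexpressing CD4 and CXCR4 (U87CD4CXCR4), seeded 2500 cells/well in 2% FBS 48 h before test. Cells pretreated with compound at various concentrations for 15 min at room temperature, then challenged with 150 ng/mL SDF-1. SDF-1-driven cAMP reduction measured by TR-FRET LANCE cAMP kit as Gi function readout.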
(Cyclic AMP is a second messenger, typically raised through Gs and lowered through Gi signalling.)
As for `c1ccc(NCc2ccc(CNc3ccccn3)cc2)nc1`, the Activity result is “Dose-dependent effect”.

For a further experiment, the target named is T1, C-X-C chemokine receptor type 4. As to the kind of experiment: Inhibition of CXCR4 in MDA-MB-231 cells. It counts as cell-based.
Conditions: not given
A digest of the protocol: (§1)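 MDA-MB-231 cells (2 × 10^4) seeded 2 days before. Exposed to compound at 1, 10, 100 or 1000 nM for 10 min at room temperature, then fixed in ice-cold 4% paraformaldehyde. After rehydration in PBS and avidin/biotin blocking, incubated 45 min at room temperature with 0.05 µg/mL biotinylated TN14003, then streptavidin-rhodamine 30 min. Residual binding assessed by fluorescence microscopy.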
Regarding `N=C(N)NCCC[C@H](NC(=O)[C@@H]1CSSC[C@H](NC(=O)[C@H](Cc2ccc3ccccc3c2)NC(=O)[C@H](CCCNC(=N)N)NC(=O)[C@@H](N)CCCNC(=N)N)C(=O)N[C@@H](Cc2ccc(O)cc2)C(=O)N[C@@H](CCCNC(N)=O)C(=O)N[C@@H](CCCCN)C(=O)N[C@H](CCCCN)C(=O)N2CCC[C@H]2C(=O)N[C@@H](Cc2ccc(O)cc2)C(=O)N[C@@H](CCCNC(=N)N)C(=O)N[C@@H](CCCNC(N)=O)C(=O)N1)C(N)=O` (H-RR[2Nal]CY[Cit]K[dK]PYR[Cit]CR-NH2; disulfide 4-13), the IC50 came out at 0.6 nM.

Tested on in another experiment: not listed separately
As to the kind of experiment: Selectivity index, ratio of IC50 for CXCR4 to CC50 for MDA-MB-231 cells. The class given is functional, Homo sapiens.
Conditions: not given
Consider `N=C(N)NCCC[C@H](NC(=O)[C@@H]1CSSC[C@H](NC(=O)[C@H](Cc2ccc3ccccc3c2)NC(=O)[C@H](CCCNC(=N)N)NC(=O)[C@@H](N)CCCNC(=N)N)C(=O)N[C@@H](Cc2ccc(O)cc2)C(=O)N[C@@H](CCCNC(N)=O)C(=O)N[C@@H](CCCCN)C(=O)N[C@H](CCCCN)C(=O)N2CCC[C@H]2C(=O)N[C@@H](Cc2ccc(O)cc2)C(=O)N[C@@H](CCCNC(=N)N)C(=O)N[C@@H](CCCNC(N)=O)C(=O)N1)C(N)=O` (H-RR[2Nal]CY[Cit]K[dK]PYR[Cit]CR-NH2; disulfide 4-13), for which the Ratio was determined as 680000.

Another experiment concerns MDA-MB-231. As to the kind of experiment: Cytotoxicity against MDA-MB-231 cells. The class given is functional. To be noted: Homo sapiens.
In the case of `N=C(N)NCCC[C@H](NC(=O)[C@@H]1CSSC[C@H](NC(=O)[C@H](Cc2ccc3ccccc3c2)NC(=O)[C@H](CCCNC(=N)N)NC(=O)[C@@H](N)CCCNC(=N)N)C(=O)N[C@@H](Cc2ccc(O)cc2)C(=O)N[C@@H](CCCNC(N)=O)C(=O)N[C@@H](CCCCN)C(=O)N[C@H](CCCCN)C(=O)N2CCC[C@H]2C(=O)N[C@@H](Cc2ccc(O)cc2)C(=O)N[C@@H](CCCNC(=N)N)C(=O)N[C@@H](CCCNC(N)=O)C(=O)N1)C(N)=O` (H-RR[2Nal]CY[Cit]K[dK]PYR[Cit]CR-NH2; disulfide 4-13), the CC50 came to 410000 nM.

The subject of another experiment is MDA-MB-231. As to the kind of experiment: Inhibition of SDF1-mediated invasion of human MDA-MB-231 cells. It counts as functional, cell-based.
Conditions: not given
The gist of the method:
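Matrigel invasion chamber; MDA-MB-231 cells mixed with compound before seeding in top chamber, 200 ng/mL SDF-1α in bottom chamber as chemoattractant. Incubated 22 h in humidified incubator. Non-invading cells swabbed off the top. Invaded cells on the underside fixed in methanol, stained with H&E and counted to give invasion rate.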
In turn, `c1ccc(NCc2ccc(CNc3ccccn3)cc2)nc1` yielded an EC50 of 5.2 nM.

The next experiment deals with T1, C-X-C chemokine receptor type 4. As to the kind of experiment: Displacement of biotinylated TN14003 from CXCR4 in MDA-MB-231 cells. The class given is cell-based.
Conditions: not given
The gist of the method:
as §1
The compound `CC(Nc1ccccc1)c1ccc(C(C)Nc2ccccc2)cc1` (stereo not given) showed an EC of 50 nM.
The compound `COc1cccc(NC(=O)c2ccc(C(=O)Nc3cccc(OC)c3)cc2)c1` had an EC of 1000 nM.
In turn, `CN(Cc1ccc(CN(C)c2ccccc2)cc1)c1ccccc1` returned an EC of 100 nM.
Same read-out and setting: then `CN(C)Cc1ccc(CN(C)C)cc1`, with above 1000 nM; and `NC(=O)c1ccc(C(N)=O)cc1`, with above 1000 nM; and `N=C(N)N/N=C/c1ccc(/C=N/NC(=N)N)cc1`, with 100 nM.
`Fc1ccccc1NCc1ccc(CNc2ccccc2F)cc1`: the EC is 1 nM.
In turn, `Cc1c(C)c(CNc2ccccc2)c(C)c(C)c1CNc1ccccc1` showed an EC of 10 nM.
In the case of `Fc1cccc(NCc2ccc(CNc3cccc(F)c3)cc2)c1`, the EC was determined as 100 nM.
Take `COc1ccccc1NCc1ccc(CNc2ccccc2OC)cc1`: the EC came out at 10 nM.
`CN(C)CCNCc1ccc(CNCCN(C)C)cc1` returned an EC above 1000 nM.
`O=[N+]([O-])c1cccc(NCc2ccc(CNc3cccc([N+](=O)[O-])c3)cc2)c1` displayed an EC of 1 nM.
`c1ccc(NCc2cccc(CNc3ccccc3)c2)cc1` gave an EC of 10 nM.
Same read-out and setting: then `c1ccc(-c2nc(-c3ccc(-c4nc(-c5ccccc5)c(-c5ccccc5)[nH]4)cc3)[nH]c2-c2ccccc2)cc1`, with above 1000 nM.
`N=C(N)c1ccc(C(=N)N)cc1` came in with an EC above 1000 nM.
Take `COc1ccc(NCc2ccc(CNc3ccc(OC)cc3)cc2)cc1`: the EC was 25 nM.
Compound `N=C(N)c1ccc(CN)cc1` gave an EC above 1000 nM.
The same measure, in the same setting: then `N#Cc1ccc(NCc2ccc(CNc3ccc(C#N)cc3)cc2)cc1`, with 1000 nM; and `FC(F)(F)c1cccc(NCc2ccc(CNc3cccc(C(F)(F)F)c3)cc2)c1`, with 1000 nM.
With `c1ccc(NCCNCc2ccc(CNCCNc3ccccc3)cc2)cc1`, the EC is above 1000 nM.
On to `N=C(N)NCc1ccc(CNC(=N)N)cc1`, for which the EC is above 1000 nM.
For the compound `O=[N+]([O-])c1ccc(NCc2ccc(CNc3ccc([N+](=O)[O-])cc3)cc2)cc1`, the EC came to 1000 nM.
In turn, `C[N+](C)(C)Cc1ccc(C[N+](C)(C)C)cc1` gave an EC above 1000 nM.
Regarding `c1ccc(NCc2ccc(CNc3ccccc3)cc2)cc1`, the EC is 10 nM.
The compound `Fc1ccc(NCc2ccc(CNc3ccc(F)cc3)cc2)cc1` gave an EC of 1000 nM.
`c1ccc(NC[C@H]2CC[C@H](CNc3ccccc3)CC2)cc1`: the EC is above 1000 nM.
As to `Cc1cc(CNc2ccccc2)c(C)cc1CNc1ccccc1`, the EC came to 200 nM.
In the case of `c1ccc(CNCc2ccc(CNCc3ccccc3)cc2)cc1`, the EC amounted to 80 nM.
Regarding `c1ccc(NCc2cc(CNc3ccccc3)cc(CNc3ccccc3)c2)cc1`, the EC is above 1000 nM.
`c1ccc(CNc2ccccc2)cc1` returned an EC above 1000 nM.
In the case of `c1ccc(NCc2c3ccccc3c(CNc3ccccc3)c3ccccc23)cc1`, the EC was 100 nM.
`COc1cccc(NCc2ccc(CNc3cccc(OC)c3)cc2)c1` yielded an EC of 1 nM.
In turn, `Cc1c(C)c(CN)c(C)c(C)c1CN` came in with an EC above 1000 nM.
Regarding `NCc1ccc(CN)cc1`, the EC was above 1000 nM.
On to `C(=N\NC1=NCCN1)/c1ccc(/C=N/NC2=NCCN2)cc1`, for which the EC was above 1000 nM.
`Cc1ccc(NCc2ccc(CNc3ccc(C)cc3)cc2)cc1` had an EC of 10 nM.
Consider `CCc1ccc(NCc2ccc(CNc3ccc(CC)cc3)cc2)cc1`, for which the EC was 20 nM.
Regarding `c1ccc(NCc2ccccc2CNc2ccccc2)cc1`, the EC came out at 100 nM.
Compound `c1cc(CNC2=NCCN2)ccc1CNC1=NCCN1` had an EC above 1000 nM.
In turn, `c1ccc(NCc2ccc(CNc3ccccc3)c3ccccc23)cc1` displayed an EC of 100 nM.
For `c1ccc(NCc2ccc(CNc3ccccn3)cc2)nc1`, the half-maximal effective concentration (EC50) came out at 1 nM.
For the compound `Cc1cc(CN)c(C)cc1CN`, the EC is above 1000 nM.
Turning to `Oc1cc(CN2CCOCC2)c(O)cc1CN1CCOCC1`, the EC is above 1000 nM.
Compound `N=C(N)Nc1ccc(NC(=N)N)cc1` registered an EC above 1000 nM.

Still in this experiment, the particulars now being: read-out: EC50.
Consider `c1ccc(NCc2ccc(CNc3ccccn3)cc2)nc1`, for which the EC50 was 0.3 nM.

A word on the IC50: it is the concentration that gives 50% inhibition. By CC50 is commonly meant the concentration that lowers cell viability or growth by half. High values mean better tolerance by the cells, low ones harm at low concentration. For orientation: EC50 means the concentration giving half of the maximal effect.

These data come from ChEMBL document CHEMBL1138262, “Discovery of small molecule CXCR4 antagonists” (J Med Chem, 2007).
